Results on 11 molecules are retold here after ChEMBL document CHEMBL1139419, “Quantitative structure-activity relationship studies on nitrofuranyl anti-tubercular agents” (2008).

By MIC is commonly meant the least concentration at which growth counts as inhibited.

The subject of the test is Mycobacterium tuberculosis. As to the kind of experiment: Antitubercular activity against Mycobacterium tuberculosis H37Rv assessed as drug level causing 90% growth inhibition after 7 days by microbroth dilution method. It is filed as functional. The note with it: for MIC: Mycobacterium tuberculosis, H37Rv, 168 h. An outline of the steps:
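Two-fold serial dilutions in 7H9 broth with 10% albumin-dextrose complex and 0.05% (v/v) Tween80, in round-bottom microtiter plates, with final concentrations starting at 200 μg/mL. Equal volume of H37Rv broth inoculum added. Incubated aerobically at 37°C for 7 days and read visually. MIC taken as the lowest concentration inhibiting 90% of growth relative to the no-drug control.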

Converted amounts (≈) assume the structure as drawn.

`CC(C)(C)OC(=O)N1CCN(c2ccc(CNC(=O)c3ccc([N+](=O)[O-])o3)cn2)CC1`: the “-logMIC” value came to 5.7318 and the minimum inhibitory concentration (MIC) is 0.0008 µg/mL (≈ 0.00185 µM).

For the molecule `O=C(NCc1ccc(N2CCS(=O)(=O)CC2)cc1)c1ccc([N+](=O)[O-])o1`, the “-logMIC” value turned out to be 0.8801 and the MIC stood at 50 µg/mL (≈ 132 µM).

With `COC(=O)NC(=O)c1ccc([N+](=O)[O-])o1`, the “-logMIC” value was determined as 2.7286 and the MIC is 0.4 µg/mL (≈ 1.87 µM).

Take `CN1CCN(c2ccc3c(c2)CCN(C(=O)c2ccc([N+](=O)[O-])o2)C3)CC1`: the “-logMIC” value is listed as 3.8697 and the MIC is 0.05 µg/mL (≈ 0.135 µM).

Take `O=C(NCc1ccc(C(F)(F)F)cc1)c1ccc([N+](=O)[O-])o1`: the “-logMIC” value is listed as 3.7983 and the MIC came out at 0.05 µg/mL (≈ 0.159 µM).

On to `O=C(NCc1ccc(N2CCCN(Cc3ccccc3)CC2)cc1)c1ccc([N+](=O)[O-])o1`, for which the “-logMIC” value is 3.0309 and the MIC is 0.4 µg/mL (≈ 0.921 µM).

`O=C(NCc1ccco1)c1ccc([N+](=O)[O-])o1`: the “-logMIC” value came to 1.5774 and the minimal inhibitory concentration (MIC) was 6.25 µg/mL (≈ 26.5 µM).

With `O=C(NCc1ccc(N2CCN(Cc3ccccc3)CC2)cc1)c1ccc([N+](=O)[O-])o1`, the “-logMIC” value amounted to 2.4296 and the MIC came out at 1.56 µg/mL (≈ 3.71 µM).

Turning to `O=C(c1ccc([N+](=O)[O-])o1)N1CCC(Oc2ccc(OC(F)(F)F)cc2)CC1`, the “-logMIC” value was 5.6993 and the MIC was 0.0008 µg/mL (≈ 0.002 µM).

Regarding `NC1CCN(c2ccc(CNC(=O)c3ccc([N+](=O)[O-])o3)cc2)C1` (configuration not stated), the “-logMIC” value is on record as 2.6172 and the MIC amounted to 0.8 µg/mL (≈ 2.42 µM).

With `CCOC(=O)N1CCN(c2ccc(CNC(=O)c3ccc([N+](=O)[O-])o3)cc2)CC1`, the “-logMIC” value was 4.8123 and the MIC turned out to be 0.0062 µg/mL (≈ 0.0154 µM).
